Measured values reported in ChEMBL document CHEMBL3272181, “Design of substrate-site-directed irreversible inhibitors of adenosine 5'-phosphate aminohydrolase. Effect of substrate substituents on affinity for the substrate site” (J Med Chem, 1976).

How the values were obtained:
[1] = Linear competitive inhibition of rabbit muscle AMP aminohydrolase using AMP as substrate at 12 to 24 uM by Lineweaver-Burk plot analysis; type: tissue-based, Oryctolagus cuniculus, Muscle tissue
Summary of the method: (§1)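 Rabbit-muscle AMP aminohydrolase (Grade IV), diluted into 1 M KCl before use. Assayed at 22° in 0.01 M citrate buffer pH 6.5 with 25 mM KCl, following the fall in absorbance at 265 nm (Δε 8400, except 8-bromo-AMP). Initial velocities were linear and proportional to enzyme. At least four substrate and two inhibitor levels were used; parameters came from Lineweaver-Burk plots.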

Oryctolagus cuniculus [2] = species: Oryctolagus cuniculus; assay: Activity at rabbit muscle AMP aminohydrolase after 24 hrs by Lineweaver-Burk plot analysis relative to AMP; type: tissue-based; details: Muscle tissue
[3] = Retardation factor, Rf of the compound in 5:2:3 1-butanol-acetic acid-water by paper chromatographic analysis; type: physicochemical; details: buffer
[4] = Retardation factor, Rf of the compound in 1:1 2-propanol-0.25 M triethylammonium bicarbonate by paper chromatographic analysis; type: physicochemical
Oryctolagus cuniculus [5] = species: Oryctolagus cuniculus; assay: Activity at rabbit muscle AMP aminohydrolase by Lineweaver-Burk plot analysis; type: tissue-based; details: Muscle tissue; summary of the method: as §1
[6] = Linear competitive inhibition of rabbit muscle AMP aminohydrolase using AMP as substrate at 49 to 148 uM by Lineweaver-Burk plot analysis; type: tissue-based, Oryctolagus cuniculus, Muscle tissue; summary of the method: as §1
[7] = Retardation factor, Rf of the compound in 7:1:2 2-propanol-concentrated ammonia-water by paper chromatographic analysis; type: physicochemical; details: buffer
[8] = Retardation factor, Rf of the compound in 7:3 95% ethanol-1M ammonium acetate at pH 7.5 by paper chromatographic analysis; type: physicochemical
[9] = Retardation factor, Rf of the compound in 4:1:5 1-butanol-acetic acid-water by paper chromatographic analysis; type: physicochemical; details: buffer
Oryctolagus cuniculus [10] = species: Oryctolagus cuniculus; assay: Activity at rabbit muscle AMP aminohydrolase after 48 hrs by Lineweaver-Burk plot analysis relative to AMP; type: tissue-based; details: Muscle tissue
[11] = Linear noncompetitive inhibition of rabbit muscle AMP aminohydrolase using AMP as substrate at 19 to 38 uM by Lineweaver-Burk plot analysis; type: tissue-based, Oryctolagus cuniculus, Muscle tissue; summary of the method: as §1
[12] = Stability of the compound assessed as bacterial protease type 8-mediated amide linkage cleavage at pH 7.6 after 24 hrs by paper electrophoretic analysis; type: ADME; details: bacteria, buffer, pH 7.6, 24 h
[13] = Stability of the compound assessed as acylase (unknown origin)-mediated amide linkage cleavage at pH 7.6 after 24 hrs by paper electrophoretic analysis; type: ADME; details: buffer, pH 7.6, 24 h
Summary of the method: (§2)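 Compounds were incubated at 37° for 24 h in 0.05 M Tris pH 7.6 (2 ml) with one of: acylase 20 mg; pancreatic protease I 20 mg; fungal II 20 mg; papaya III 10 mg; bacterial IV 200 mg; VI 30 mg; VII 30 or 15 mg; X 5 mg; or hog-intestine peptidase 20 mg. Amide cleavage was checked by paper electrophoresis (pH 7.6, 4 kV, 30 min).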

[14] = Stability of the compound assessed as pancreatic protease type 1 (unknown origin)-mediated amide linkage cleavage at pH 7.6 after 24 hrs by paper electrophoretic analysis; type: ADME; details: buffer, pH 7.6, 24 h; summary of the method: as §2
[15] = Stability of the compound assessed as hog intestinal peptidase-mediated amide linkage cleavage at pH 7.6 after 24 hrs by paper electrophoretic analysis; type: ADME, Sus scrofa; details: pig, isolated protein, pH 7.6, 24 h; summary of the method: as §2
[16] = Stability of the compound assessed as fungal protease type 2-mediated amide linkage cleavage at pH 7.6 after 24 hrs by paper electrophoretic analysis; type: ADME; details: fungi, buffer, pH 7.6, 24 h; summary of the method: as §2
[17] = Stability of the compound assessed as bacterial protease type 4-mediated amide linkage cleavage at pH 7.6 after 24 hrs by paper electrophoretic analysis; type: ADME; details: bacteria, buffer, pH 7.6, 24 h; summary of the method: as §2
[18] = Linear competitive inhibition of rabbit muscle AMP aminohydrolase using AMP as substrate at 21 to 42 uM by Lineweaver-Burk plot analysis; type: tissue-based, Oryctolagus cuniculus, Muscle tissue; summary of the method: as §1
[19] = Stability of the compound assessed as bacterial protease type 10-mediated amide linkage cleavage at pH 7.6 after 24 hrs by paper electrophoretic analysis; type: ADME; details: bacteria, buffer, pH 7.6, 24 h; summary of the method: as §2
[20] = Stability of the compound assessed as papaya protease type 3-mediated amide linkage cleavage at pH 7.6 after 24 hrs by paper electrophoretic analysis; type: ADME; details: carica papaya, buffer, pH 7.6, 24 h; summary of the method: as §2
[21] = Stability of the compound assessed as bacterial protease type 6-mediated amide linkage cleavage at pH 7.6 after 24 hrs by paper electrophoretic analysis; type: ADME; details: bacteria, buffer, pH 7.6, 24 h; summary of the method: as §2
[22] = Stability of the compound assessed as bacterial protease type 7-mediated amide linkage cleavage at pH 7.6 after 24 hrs by paper electrophoretic analysis; type: ADME; details: bacteria, buffer, pH 7.6, 24 h; summary of the method: as §2
[23] = Stability of the compound in Tris buffer at pH 8.5 at 22 degC; type: physicochemical
[24] = Linear competitive inhibition of rabbit muscle AMP aminohydrolase using AMP as substrate at 64 to 128 uM by Lineweaver-Burk plot analysis; type: tissue-based, Oryctolagus cuniculus, Muscle tissue; summary of the method: as §1
[25] = Retardation factor, Rf of the compound in 7:3 1-propanol-water by paper chromatographic analysis; type: physicochemical; details: buffer
[26] = Linear competitive inhibition of rabbit muscle AMP aminohydrolase using AMP as substrate at 26 to 52 uM by Lineweaver-Burk plot analysis; type: tissue-based, Oryctolagus cuniculus, Muscle tissue; summary of the method: as §1
[27] = Linear competitive inhibition of rabbit muscle AMP aminohydrolase using AMP as substrate at 11 to 22 uM by Lineweaver-Burk plot analysis; type: tissue-based, Oryctolagus cuniculus, Muscle tissue; summary of the method: as §1
[28] = Linear competitive inhibition of rabbit muscle AMP aminohydrolase using AMP as substrate at 14 to 28 uM by Lineweaver-Burk plot analysis; type: tissue-based, Oryctolagus cuniculus, Muscle tissue; summary of the method: as §1
[29] = Linear competitive inhibition of rabbit muscle AMP aminohydrolase using AMP as substrate at 27 to 54 uM by Lineweaver-Burk plot analysis; type: tissue-based, Oryctolagus cuniculus, Muscle tissue; summary of the method: as §1
[30] = Linear competitive inhibition of rabbit muscle AMP aminohydrolase using AMP as substrate at 49 to 99 uM by Lineweaver-Burk plot analysis; type: tissue-based, Oryctolagus cuniculus, Muscle tissue; summary of the method: as §1
[31] = Linear competitive inhibition of rabbit muscle AMP aminohydrolase using AMP as substrate at 11 to 23 uM by Lineweaver-Burk plot analysis; type: tissue-based, Oryctolagus cuniculus, Muscle tissue; summary of the method: as §1
[32] = Non-linear competitive inhibition of rabbit muscle AMP aminohydrolase using AMP as substrate at 46 uM by Lineweaver-Burk plot analysis; type: tissue-based, Oryctolagus cuniculus, Muscle tissue; summary of the method: as §1
[33] = Non-linear competitive inhibition of rabbit muscle AMP aminohydrolase using AMP as substrate at 23 uM by Lineweaver-Burk plot analysis; type: tissue-based, Oryctolagus cuniculus, Muscle tissue; summary of the method: as §1

CCCOC(=O)NCC(C[C@H]1O[C@@H](n2cnc3c(N)ncnc32)[C@H](O)[C@@H]1O)P(=O)(O)O (stereo partly drawn)
Ki [1]: 14 µM | Activity (Oryctolagus cuniculus [2]): 0% | Rf [3]: 0.55 | Rf [4]: 0.81

CC1(C)O[C@@H]2[C@H](O1)[C@@H](COP(=O)(O)O)O[C@H]2n1cnc2c(N)ncnc21
Km (Oryctolagus cuniculus [5]): 130 µM | Activity (Oryctolagus cuniculus [2]): 0.5% | Ki [6]: 260 µM | Rf [7]: 0.34 | Rf [8]: 0.3 | Rf [3]: 0.59 | Rf [9]: 0.4

CCC(=O)NC[C@@H](OP(=O)(O)O)[C@H]1O[C@@H](n2cnc3c(N)ncnc32)[C@H](O)[C@@H]1O
Activity (Oryctolagus cuniculus [10]): 0% | Ki [11]: 205 µM

N#CC(C[C@H]1O[C@@H](n2cnc3c(N)ncnc32)[C@H](O)[C@@H]1O)P(=O)(O)O (stereo partly drawn)
Rf [3]: 0.27 | Rf [4]: 0.71

CCC(=O)NCC(C[C@H]1O[C@@H](n2cnc3c(N)ncnc32)[C@H](O)[C@@H]1O)P(=O)(O)O (stereo partly drawn)
Stability [12]: Stable | Activity (Oryctolagus cuniculus [2]): 0% | Stability [13]: Stable | Stability [14]: Stable | Stability [15]: Stable | Stability [16]: Stable | Stability [17]: Stable | Rf [3]: 0.39 | Ki [18]: 17 µM | Rf [4]: 0.83 | Stability [19]: Stable | Stability [20]: Stable | Stability [21]: Stable | Stability [22]: Stable

CC(=O)OC(C[C@H]1O[C@@H](n2cnc3c(N)ncnc32)[C@H](O)[C@@H]1O)P(=O)(O)O (stereo partly drawn)
Km (Oryctolagus cuniculus [5]): 120 µM | Activity (Oryctolagus cuniculus [2]): 7.8% | Rf [8]: 0.17 | Stability [23]: 16 h | Ki [24]: 330 µM | Rf [3]: 0.31 | Rf [25]: 0.27 | Rf [9]: 0.18

CC(=O)NCC(C[C@H]1O[C@@H](n2cnc3c(N)ncnc32)[C@H](O)[C@@H]1O)P(=O)(O)O (stereo partly drawn)
Km (Oryctolagus cuniculus [5]): 80 µM | Stability [12]: Stable | Activity (Oryctolagus cuniculus [2]): 0.61% | Stability [13]: Stable | Stability [14]: Stable | Stability [15]: Stable | Stability [16]: Stable | Stability [17]: Stable | Rf [3]: 0.29 | Rf [4]: 0.73 | Stability [19]: Stable | Ki [26]: 20 µM | Stability [20]: Stable | Stability [21]: Stable | Stability [22]: Stable

CCOC(=O)NCC(C[C@H]1O[C@@H](n2cnc3c(N)ncnc32)[C@H](O)[C@@H]1O)P(=O)(O)O (stereo partly drawn)
Activity (Oryctolagus cuniculus [2]): 0% | Ki [27]: 16 µM | Rf [3]: 0.41 | Rf [4]: 0.78

CCC(=O)NC[C@H](OP(=O)(O)O)[C@H]1O[C@@H](n2cnc3c(N)ncnc32)[C@H](O)[C@@H]1O
Ki [28]: 42 µM

COC(=O)NCC(C[C@H]1O[C@@H](n2cnc3c(N)ncnc32)[C@H](O)[C@@H]1O)P(=O)(O)O (stereo partly drawn)
Ki [29]: 19 µM | Activity (Oryctolagus cuniculus [2]): 0% | Rf [3]: 0.33 | Rf [4]: 0.75

CC(=O)O[C@@H]1[C@H](OC(C)=O)[C@@H](COP(=O)(O)O)O[C@H]1n1cnc2c(N)ncnc21
Km (Oryctolagus cuniculus [5]): 670 µM | Activity (Oryctolagus cuniculus [2]): 0.07% | Rf [3]: 0.56 | Ki [30]: 105 µM | Rf [25]: 0.41 | Rf [9]: 0.34

CC(=O)NC[C@H](OP(=O)(O)O)[C@H]1O[C@@H](n2cnc3c(N)ncnc32)[C@H](O)[C@@H]1O
Activity (Oryctolagus cuniculus [2]): > 0% | Ki [31]: 18 µM

CC(=O)NC[C@@H](OP(=O)(O)O)[C@H]1O[C@@H](n2cnc3c(N)ncnc32)[C@H](O)[C@@H]1O
Ki [32]: 30 µM | Activity (Oryctolagus cuniculus [10]): > 0% | Ki [33]: 47 µM

CC(=O)OC(C[C@H]1O[C@@H](n2cnc3c(N)ncnc32)[C@@H]2OC(C)(C)O[C@@H]21)P(=O)(O)O (stereo partly drawn)
Rf [8]: 0.39 | Rf [3]: 0.65 | Rf [25]: 0.49 | Rf [9]: 0.5

NCC(C[C@H]1O[C@@H](n2cnc3c(N)ncnc32)[C@H](O)[C@@H]1O)P(=O)(O)O (stereo partly drawn)
Km (Oryctolagus cuniculus [5]): 140 µM | Activity (Oryctolagus cuniculus [2]): 0.65% | Rf [3]: 0.21 | Rf [4]: 0.49

Nc1ncnc2c1ncn2[C@@H]1O[C@H](COP(=O)(O)O)[C@@H](O)[C@H]1O
Km (Oryctolagus cuniculus [5]): 600 µM | Vmax (Oryctolagus cuniculus [5]): 294 µmol/min | Activity (Oryctolagus cuniculus [2]): 100%
